“And” between values parts separate entries of the source, which are not always exact repeats. Equal values may be shown once.

Assay [1] deals with S9. The assay can be described thus: (§1) Activity expressed as no. of revertants per plate in strain TA1535 with hamster S9 cells (3 mg/plate). The class given is functional, Cricetulus griseus.
The subject of assay [2] is S9. The assay can be described thus: Activity expressed as no. of revertants per plate in strain TA1535 with and without hamster S9 cells (3 mg/plate) at the dose of 25 ug. It is filed as functional, Cricetulus griseus.
For assay [3], the system named is S9. The assay can be described thus: (§2) Activity expressed as no. of revertants per plate in strain TA1535 with and without hamster S9 cells (3 mg/plate) at the dose of 1 ug. It is filed as functional, Cricetulus griseus.
For assay [4], the system named is S9. The assay is described as follows: (§3) Activity expressed as no. of revertants per plate in strain TA1535 with and without hamster S9 cells (3 mg/plate) at the dose of 5 ug. The class given is functional, Cricetulus griseus.
In assay [5] the test system is S9. The assay can be described thus: (§4) Activity expressed as no. of revertants per plate in strain TA1535 with and without hamster S9 cells (3 mg/plate) at the dose of 2.5 ug. It is filed as functional, Cricetulus griseus.
The test system of assay [6] is S9. The assay can be described thus: (§5) Activity expressed as no. of revertants per plate in strain TA1535 with and without hamster S9 cells (3 mg/plate) at the dose of 10 ug. It is filed as functional, Cricetulus griseus.
Assay [7] relates to S9. The assay can be described thus: Activity expressed as no. of revertants per plate in strain TA1535 with and without hamster S9 cells (3 mg/plate) at the dose of 1000 ug. It is filed as functional, Cricetulus griseus.
The test system of assay [8] is S9. The assay can be described thus: (§6) Activity expressed as no. of revertants per plate in strain TA1535 with and without hamster S9 cells (3 mg/plate) at the dose of 250 ug. The class given is functional, Cricetulus griseus.
The test system of the next assay is Salmonella typhimurium. The assay is described as follows: Activity expressed as no. of revertants per plate in Salmonella Typhimurium TA1535 with and without hamster S9 cells (3 mg/plate) at the dose of 50 ug. The class given is functional, Salmonella enterica subsp. enterica serovar Typhimurium.
The test system of assay [9] is S9. The assay can be described thus: (§7) Activity expressed as no. of revertants per plate in strain TA1535 with and without hamster S9 cells (3 mg/plate) at the dose of 500 ug. The class given is functional, Cricetulus griseus.
The test system of assay [10] is S9. The assay can be described thus: Activity expressed as no. of revertants per plate in strain TA1535 with and without hamster S9 cells (3 mg/plate) at the dose of 100 ug. It is filed as functional, Cricetulus griseus.
Assay [11] relates to S9. The assay is described as follows: Activity expressed as no. of revertants per plate in strain TA1535 without hamster S9 cells (3 mg/plate) at the dose of 250 ug. It is filed as functional, Cricetulus griseus. Summed up:
(§8)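 Ames plate incorporation test in Salmonella TA1535 (base-pair substitution detector), with or without Aroclor 1254-induced hamster S9 mix (3 mg/plate). Doses span a 10-point range of 1–1000 μg/plate. At least two independent dose-response studies, each on duplicate plates; mean revertants per plate reported. Counts are significant when above twice the historical or twice the current control mean, whichever is greater.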

For assay [12], the system named is S9. The assay is described as follows: Activity expressed as no. of revertants per plate in strain TA1535 without hamster S9 cells (3 mg/plate) at the dose of 50 ug. It is filed as functional, Cricetulus griseus. Summed up:
as §8

The subject of assay [13] is S9. The description is as §6. It is filed as functional, Cricetulus griseus. Summed up:
as §8
The source holds these as a separate data set.

Assay [14] deals with S9. The assay is described as §1. The class given is functional, Cricetulus griseus. Summed up:
as §8
The source holds these as a separate data set.

For assay [15], the system named is S9. The description is as §7. It is filed as functional, Salmonella enterica subsp. enterica serovar Typhimurium. Summed up:
as §8

The subject of assay [16] is S9. Described as §5. The class given is functional, Cricetulus griseus. Summed up: as §8
The source holds these as a separate data set.

The test system of assay [17] is S9. The description is as §3. It is filed as functional, Cricetulus griseus. Summed up: as §8
The source holds these as a separate data set.

Assay [18] concerns S9. Described as §7. It is filed as functional, Cricetulus griseus. Summed up: as §8
This is another data set of the same source.

Assay [19] relates to S9. The description is as §4. It is filed as functional, Cricetulus griseus. Summed up:
as §8
This is another data set of the same source.

For assay [20], the system named is S9. The description is as §2. It is filed as functional, Cricetulus griseus. Summed up:
as §8
The source holds these as a separate data set.

Take `CN(Cc1ccc(C#N)cc1)N=O`: the Activity in the assay with S9 [1] was 21 and 13; with S9 [2], 29 and 45; with S9 [3], 25 and 14; in the assay on S9 [4], 29; in the assay on S9 [5], 26 and 19; in the assay on S9 [6], 23 and 32.
`CN(Cc1ccc([N+](=O)[O-])cc1)N=O`: the Activity was 13 and 9 in the assay on S9 [1]; 13 and 27 with S9 [2]; 17 and 11 with S9 [3]; 14 and 11 with S9 [4]; 18 and 15 in the assay on S9 [5]; 10 and 12 in the assay on S9 [6].
On to `CN(Cc1ccc(C(=O)O)cc1)N=O`, for which the Activity in the assay with S9 [1] was 11 and 6; with S9 [7], 14 and 9; in the assay on S9 [2], 6 and 4; in the assay on S9 [8], 15 and 7; in the assay with S9 [3], 12 and 8; in the assay on S9 [4], 13 and 6. Moreover, the Activity in the assay on Salmonella typhimurium was 8 and 5 and 10 and 7; in the assay on S9 [5], 12 and 6; in the assay with S9 [9], 10 and 8; in the assay with S9 [10], 13 and 10.
Take `CN(Cc1ccccc1)N=O`: the Activity in the assay on S9 [1] was 14 and 20; with S9 [2], 18 and 24; in the assay with S9 [8] it was 23 and 58; in the assay with S9 [3], 14 and 21; in the assay on S9 [4], 15 and 24; in the assay with S9 [5] it was 18 and 24. Also, the Activity with S9 [6] is 12; in the assay with S9 [10], 17 and 44.
Regarding `COc1ccc(CN(C)N=O)cc1`, the Activity is 11 and 8 with S9 [1]; 18 and 17 in the assay with S9 [2]; 56 in the assay on S9 [8]; 10 and 13 with S9 [3]; 15 and 10 in the assay with S9 [4]; 20 in the assay on S9 [11]. In addition, the Activity is 19 in the assay with S9 [12]; 11 and 26 in the assay on Salmonella typhimurium; 21 and 19 in the assay on S9 [5]; 24 and 14 with S9 [6]; 15 and 44 in the assay on S9 [10].
Consider `CN(Cc1ccc(F)cc1)N=O`, for which the Activity is 14 and 6 in the assay on S9 [1]; 16 in the assay with S9 [7]; 13 and 17 in the assay on S9 [2]; 39 with S9 [8]; 15 and 8 in the assay with S9 [3]; 17 in the assay with S9 [13]. Besides, the Activity was 12 and 10 in the assay on S9 [4]; 16 and 7 with S9 [5]; 21 and 50 in the assay with S9 [9]; 13 and 8 in the assay on S9 [6].
As for `CN(Cc1ccc(Cl)cc1)N=O`, the Activity in the assay with S9 [1] was 13; in the assay on S9 [14], 19; in the assay with S9 [15], 913; in the assay with S9 [16], 12 and 32; in the assay with S9 [17], 20 and 17; in the assay with S9 [18], 10. Moreover, the Activity in the assay with S9 [19] is 18 and 15; in the assay on S9 [20], 13 and 9.

Source of the values: ChEMBL document CHEMBL1122338, “Mutagenicity and chemistry of N-nitroso-N-(p-substituted-benzyl)methylamines” (1983).
